{
  "source": "ChEMBL document CHEMBL4513216",
  "about": "“Probing the Open Global Health Chemical Diversity Library for Multistage-Active Starting Points for Next-Generation Antimalarials” (ACS Infect Dis, 2020)",
  "data": [
    {"test": "Toxicity liver stage against HepG2, at 10uM", "assay_type": "cell-based", "set-up": "test concentration 10 uM, cell line HepG2-A16-CD81EGFP", "settings": "human, HepG2-A16-CD81EGFP cells; read-out: INHIBITION", "summary_of_the_method": "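Uninfected HepG2-A16-CD81EGFP cells, 3 × 10^3 per well, 1536-well, plated on prespotted compound at 10 μM final, parasite-free screening media added to match infected plates; puromycin 10 μM positive, DMSO 0.5% negative; run in parallel with 48 h PbLuc assay at 37 °C, 5% CO2; viability by CellTiter-Glo luminescence, normalized to controls.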", "units": {"cytotoxicity at 10 µM": "%"}, "values": [
      {"smiles": "Cc1cccc(CC(=O)N2CCN(c3nccn3C)CC2)c1", "cytotoxicity at 10 µM": 8.68},
      {"smiles": "Cc1nc(NCC23CCCN2CCC3)cc(C2CCCNC2)n1", "note": "(configuration not stated)", "cytotoxicity at 10 µM": 7.54},
      {"smiles": "CCCN(C)C(=O)c1ccc2c(c1)[nH]c(=O)n2CCOCC", "cytotoxicity at 10 µM": -30.6},
      {"smiles": "Cc1nc(NC(=O)CN2CCc3c(nc(C(C)C)n3C)C2)sc1C", "cytotoxicity at 10 µM": -9.52},
      {"smiles": "CC(=O)N1CCN(c2ccccc2CNc2ccc3[nH]ncc3c2)CC1", "cytotoxicity at 10 µM": 9.17},
      {"smiles": "CC(c1cccc(O)c1)N(C)S(N)(=O)=O", "note": "(configuration not stated)", "cytotoxicity at 10 µM": -1.89},
      {"smiles": "CCc1oc(C(=O)N[C@@H]2c3ccccc3C[C@@H]2O)cc1C", "cytotoxicity at 10 µM": 0.243},
      {"smiles": "COCC1CN(Cc2ccc(OC)cc2)S(=O)(=O)c2cnccc2O1", "note": "(configuration not stated)", "cytotoxicity at 10 µM": -1.78},
      {"smiles": "CNc1nc(C(=O)N2CCCN(c3ccnc(C)c3)CC2)cs1", "cytotoxicity at 10 µM": 6.37},
      {"smiles": "CCc1noc(C2CCCCN2C(=O)c2cccnc2)n1", "note": "(configuration not stated)", "cytotoxicity at 10 µM": 8.52},
      {"smiles": "CN(C)c1ccc(CC2CCCN(c3cnccn3)C2)nn1", "note": "(configuration not stated)", "cytotoxicity at 10 µM": 4.71},
      {"smiles": "O=C(CNC(=O)c1cnccn1)Nc1ncc[nH]1", "cytotoxicity at 10 µM": -43.4},
      {"smiles": "N#Cc1ccnc(N2CCN(CC(O)c3ccc(F)cc3F)CC2)c1", "note": "(configuration not stated)", "cytotoxicity at 10 µM": -0.626},
      {"smiles": "Cc1nnc(NC(=O)C2CSCN2C(=O)C2CCCC2)s1", "note": "(configuration not stated)", "cytotoxicity at 10 µM": -17.1},
      {"smiles": "Cc1occc1C(=O)N1CCC2(CCN(Cc3ccccn3)C2=O)C1", "note": "(configuration not stated)", "cytotoxicity at 10 µM": -152},
      {"smiles": "CC(C)C(O)CNC(=O)Nc1cnn(Cc2ccccc2)c1", "note": "(configuration not stated)", "cytotoxicity at 10 µM": 6.61},
      {"smiles": "CCc1cc(N(C)Cc2noc(C(C)C)n2)nc(N2CCOCC2)n1", "cytotoxicity at 10 µM": 0.515},
      {"smiles": "O=C(CC1CCCC1)N1C[C@H](OCc2ccncc2)[C@H]2OCCC[C@H]21", "cytotoxicity at 10 µM": 2.75},
      {"smiles": "Cc1ccc(CN(CCCN(C)C)Cc2cnc(N(C)C)nc2)o1", "cytotoxicity at 10 µM": 2.26},
      {"smiles": "CS(=O)(=O)N[C@@H]1CN(C(=O)c2cnccn2)[C@@H]2CCCO[C@@H]21", "cytotoxicity at 10 µM": -73.4},
      {"smiles": "CN(Cc1cn2c(n1)CN(C(=O)CC1CC1)CC2)Cc1ccco1", "cytotoxicity at 10 µM": -2.21},
      {"smiles": "CC(C)NC(=O)N1CCC2(CCC(=O)N2CCN(C)C)CC1", "cytotoxicity at 10 µM": -7.13},
      {"smiles": "O=C1CC2(CCCC2)CC(=O)N1Cc1nc2ncccn2n1", "cytotoxicity at 10 µM": 2.49},
      {"smiles": "CCc1ccc(C(=O)N2CCC(O)(CN3CCOCC3)C(C)(C)C2)[nH]1", "note": "(configuration not stated)", "cytotoxicity at 10 µM": 0.542},
      {"smiles": "N#Cc1ccc(C(=O)N2CC[C@H]3[C@@H]2CCC(=O)N3c2cccnc2)cc1", "cytotoxicity at 10 µM": 1.77},
      {"smiles": "CCCN1C[C@@H]2CC[C@H]1CN(Cc1cccc(O)c1)C2", "cytotoxicity at 10 µM": -122},
      {"smiles": "CCCc1nc(N2CCCC(CCOC)C2)c2cnn(C)c2n1", "note": "(configuration not stated)", "cytotoxicity at 10 µM": 12.1},
      {"smiles": "CCN(Cc1ccncc1)Cc1cn(-c2ccccc2)nn1", "cytotoxicity at 10 µM": -49.8},
      {"smiles": "CN1CCC(NC(=O)CC2CN(Cc3ccccc3)CCO2)CC1", "note": "(configuration not stated)", "cytotoxicity at 10 µM": -22.2},
      {"smiles": "O=C(Cc1csc(-c2ccccc2F)n1)NCc1cccc(C(=O)O)c1", "cytotoxicity at 10 µM": -5.48},
      {"smiles": "Cc1cc(S(=O)(=O)N(CC(N)=O)CC(C)C)ccc1Br", "cytotoxicity at 10 µM": -10.1},
      {"smiles": "COCC(O)CN1CCC(=O)N(CC(=O)C(C)(C)C)Cc2ccccc21", "note": "(configuration not stated)", "cytotoxicity at 10 µM": 6.31},
      {"smiles": "Cn1nc(Br)nc1Sc1ccccc1NC(=O)C1CC1", "cytotoxicity at 10 µM": 3.62},
      {"smiles": "N#Cc1cccc(N2CC3(CCN(C(=O)NC4CC4)C3)CC2=O)c1", "note": "(configuration not stated)", "cytotoxicity at 10 µM": -0.987},
      {"smiles": "CC(Cn1ccnc1)NS(=O)(=O)c1ccc(F)c(Cl)c1", "note": "(configuration not stated)", "cytotoxicity at 10 µM": 9.25},
      {"smiles": "COCCNc1cc(C)nn2cnnc12", "cytotoxicity at 10 µM": -1.63},
      {"smiles": "CC(C)N(Cc1nccn1C)C(=O)c1cnc(O)cn1", "cytotoxicity at 10 µM": -1.82},
      {"smiles": "Cc1c(C(=O)O)oc2ccc(I)cc12", "cytotoxicity at 10 µM": -1.87},
      {"smiles": "O=C1CC2(CCN(Cc3ccc(Cl)s3)C2)C(=O)N1", "note": "(configuration not stated)", "cytotoxicity at 10 µM": -3.3},
      {"smiles": "O=C(c1cnccn1)N1CCc2onc(Cn3cccn3)c2C1", "cytotoxicity at 10 µM": -0.25},
      {"smiles": "COc1cccc([C@@H]2CCN(Cc3[nH]nc(C)c3Cl)C[C@H]2O)c1", "cytotoxicity at 10 µM": -3.26},
      {"smiles": "CCCC(=O)N1CCOC2(COCCN(CC(=O)NC)C2)C1", "note": "(configuration not stated)", "cytotoxicity at 10 µM": -3.58},
      {"smiles": "COCCS(=O)(=O)Nc1cc(Cl)ccn1", "cytotoxicity at 10 µM": 2.62},
      {"smiles": "CCCc1cc(C(=O)N[C@@H]2CCC[C@@H](N3CCCC3)[C@@H]2O)no1", "cytotoxicity at 10 µM": -2.48},
      {"smiles": "Cc1ccc(CN2CC[C@H]3[C@H]2CCN3S(=O)(=O)C2CC2)s1", "cytotoxicity at 10 µM": 7.74},
      {"smiles": "Cc1cccc(C2(CNC(C)c3nnc(C)o3)CCCC2)c1", "note": "(configuration not stated)", "cytotoxicity at 10 µM": 6.73},
      {"smiles": "COCCNC(=O)Cn1c(C)cc2nc(SC)n(CC(C)C)c(=O)c21", "cytotoxicity at 10 µM": -14.6},
      {"smiles": "CC(c1ccccc1F)N1CCN(C(=O)Cc2ccncc2)CC1", "note": "(configuration not stated)", "cytotoxicity at 10 µM": -2.94},
      {"smiles": "N#Cc1c(N)nc2c(c1-c1c[nH]nc1C1CCCCC1)CC(N)CC2", "note": "(configuration not stated)", "cytotoxicity at 10 µM": -3.06},
      {"smiles": "O=C(CCS(=O)(=O)C1CCCC1)N1CCC(O)(C(F)(F)F)C1", "note": "(configuration not stated)", "cytotoxicity at 10 µM": 18.9},
      {"smiles": "CC(C)(C)OC(=O)N1CCCc2ccc(NCc3ncc[nH]3)cc21", "cytotoxicity at 10 µM": -5.99},
      {"smiles": "CN1CCc2c(sc3c2C(=O)NC(C=Cc2ccccc2)N3)C1", "note": "(configuration not stated)", "cytotoxicity at 10 µM": 6.33},
      {"smiles": "O=C(CCC1CCN(C2CCSCC2)CC1)NCC1CCCO1", "note": "(configuration not stated)", "cytotoxicity at 10 µM": 8.73},
      {"smiles": "COc1c(C)cc(CNCc2ccnc(N3CCOCC3)c2)cc1C", "cytotoxicity at 10 µM": 11.9},
      {"smiles": "Cc1nc2cc(OCc3nc(C(=O)NC(C)(CO)CO)co3)ccc2s1", "cytotoxicity at 10 µM": 47.6},
      {"smiles": "Cc1ccc(C(=O)NCCN2CCOCC2)c(=O)[nH]1", "cytotoxicity at 10 µM": -8.44},
      {"smiles": "O=C(c1ccco1)N1C[C@H]2CCCN(CC3CCOCC3)[C@H]2C1", "cytotoxicity at 10 µM": -0.285},
      {"smiles": "COc1ccc(C2=CCN(C(=O)CN(C)Cc3ccco3)CC2)cc1", "cytotoxicity at 10 µM": -6.16},
      {"smiles": "CCC1CN(CC(=O)N2CCN(C(C)=O)CC2)CCN1CCOC", "note": "(configuration not stated)", "cytotoxicity at 10 µM": -7.58},
      {"smiles": "Cn1cc(CN2CCCCC2c2ccc(-c3cnn(C)c3)nc2)cn1", "note": "(configuration not stated)", "cytotoxicity at 10 µM": 9.25},
      {"smiles": "Cn1ccnc1NC[C@@H]1CCC[C@@H]2CN(CC3CC3)C[C@@H]21", "cytotoxicity at 10 µM": 16},
      {"smiles": "O=C(NCCNc1ccccn1)NC1CCOC2(CCCCC2)C1", "note": "(configuration not stated)", "cytotoxicity at 10 µM": -8.8},
      {"smiles": "O=C(C1CCOCC1)N1CCC2(CCN(Cc3nccs3)CC2)CC1", "cytotoxicity at 10 µM": -83.1},
      {"smiles": "Cc1nnc(C(C)N2CCCN(Cc3ccc(F)cc3)CC2)o1", "note": "(configuration not stated)", "cytotoxicity at 10 µM": -4.92},
      {"smiles": "COCCC(=O)N(CCC#N)c1ccc2c(c1)OCCO2", "cytotoxicity at 10 µM": -1.23},
      {"smiles": "CCNC(=O)c1cc(OC)c2cc(F)cc(C)c2n1", "cytotoxicity at 10 µM": -3.42},
      {"smiles": "COc1cccn(CC(=O)N(C)CCSC)c1=O", "cytotoxicity at 10 µM": 5.03},
      {"smiles": "Cn1c(Nc2cn[nH]c2)c(C#N)c(=O)n(C)c1=O", "cytotoxicity at 10 µM": 14.9},
      {"smiles": "CCS(=O)(=O)N1CCOCC2(CCN(c3ccccn3)C2)C1", "note": "(configuration not stated)", "cytotoxicity at 10 µM": 5.66},
      {"smiles": "N#Cc1ccc(CN(CC(N)=O)C2CCCC2)cc1", "cytotoxicity at 10 µM": 38},
      {"smiles": "CC(=O)N(Cc1ncc(C(C)C)o1)C1CCN(CCn2cncn2)C1", "note": "(configuration not stated)", "cytotoxicity at 10 µM": -11.3},
      {"smiles": "Cc1cc(C(F)(F)F)nc(N2CCN(Cc3nccn3C)CC2)n1", "cytotoxicity at 10 µM": -4.28},
      {"smiles": "CCSCC(C)NCc1cn2ccccc2n1", "note": "(configuration not stated)", "cytotoxicity at 10 µM": -7.38},
      {"smiles": "CCNC(=O)c1ccc2ccc(N(CC)CC)n2c1", "cytotoxicity at 10 µM": 1.67},
      {"smiles": "COCCN1CCC2(CC1)CN(Cc1cccc(C)n1)C(=O)CO2", "cytotoxicity at 10 µM": -4.52},
      {"smiles": "Cc1cc(CNC(=O)NCCCC(=O)N2CCc3ccccc32)no1", "cytotoxicity at 10 µM": 5.02},
      {"smiles": "CNC(=O)NC(=O)CCSc1ccccc1C", "cytotoxicity at 10 µM": 4.11},
      {"smiles": "COc1cccc(CN(C)C(=O)NCc2c(C)cc(C)[nH]c2=O)c1", "cytotoxicity at 10 µM": -7.98},
      {"smiles": "CCc1cnc(N2C[C@@H]3[C@@H](C(=O)NC(C)C)CCS(=O)(=O)[C@@H]3C2)nc1", "cytotoxicity at 10 µM": -146},
      {"smiles": "O=C(c1cnn[nH]1)N1CCCC1c1nc2cc(F)ccc2[nH]1", "note": "(configuration not stated)", "cytotoxicity at 10 µM": 2.68},
      {"smiles": "Cc1cnn(C2CCCN(C(=O)c3ccc(Cn4ccnc4)cc3)C2)c1", "note": "(configuration not stated)", "cytotoxicity at 10 µM": 2.54},
      {"smiles": "O=C(CCc1nc(Cl)n[nH]1)N1C[C@@H](CN2CCCCCC2)[C@@H](CO)C1", "cytotoxicity at 10 µM": 0.152}
    ]}
  ]
}
